Bioassay records from PubChem.
GPR7 antag: blocks human GPR7 receptor signaling. P48145. inhibition, % at 4.4 µM. 290,000 compounds, 1.1% hits. GPR7-expressing cells, fluorescence antagonist assay; in the data active = inhibition above about 16%, passing the limit was not always enough;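 note: cells stimulated with the agonist NPW; 0% = agonist with vehicle and 100% = vehicle without agonist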
Target sequence (P48145 whole entry, looked up): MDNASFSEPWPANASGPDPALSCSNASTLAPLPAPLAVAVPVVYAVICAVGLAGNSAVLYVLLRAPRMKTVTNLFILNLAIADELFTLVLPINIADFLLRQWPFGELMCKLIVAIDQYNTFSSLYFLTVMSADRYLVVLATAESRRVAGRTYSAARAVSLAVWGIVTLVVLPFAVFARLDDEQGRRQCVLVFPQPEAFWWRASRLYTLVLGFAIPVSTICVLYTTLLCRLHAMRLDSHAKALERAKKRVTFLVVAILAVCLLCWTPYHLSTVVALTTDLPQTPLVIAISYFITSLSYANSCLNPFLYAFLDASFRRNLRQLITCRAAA
HCV core dimer: HCV core protein dimerization inhibition; TR-FRET GST/Flag-core106 dimerization, 1536-well; inhibition, % at 5 µM; 300,000 compounds, 0.33% hits; AID 1899;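 active = inhibition above the mean of all tested compounds plus 3 SD, set per screening campaign, cut at about 45% in these data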
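System – GST-tagged and Flag-tagged HCV core protein residues 1-106 · Repeats – one well for each compound · Technique – TR-FRET 671 and 617 nm emission · Doses – one concentration, 5 µM, in 0.5% DMSO · Times – 4 h, 22.5 °C incubation · Also added – Eu donor and XL665 acceptor anti-tag antibodies · Measure – percent inhibition of core106 dimerization signal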
NS3 helicase inh: blocks Hepatitis C virus NS3 helicase unwinding. NS3 helicase DNA unwinding, Cy5 molecular beacon fluorescence. inhibition, % at 10.9 µM. 290,000 compounds, 0.56% hits. AID 1800;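 active = inhibition above the mean of all tested compounds plus 3 SD, set per campaign, cut at about 35% in these data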;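 note: 0% = DMSO wells and 100% = thioflavine S control wells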
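System: NS3 helicase fragment of HCV / Schedule: 1 h at 25 °C / Control set: DMSO alone as 0% and 110 µM thioflavine S as 100% / Reagent: Cy5/quencher beacon DNA duplex and ATP to start / Technique: Cy5 fluorescence / Replication: singlicate / Evaluation: % inhibition of end-to-start signal ratio versus controls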
FID counter: displaces DNA intercalator in HCV helicase counter-screen. DNA fluorescent intercalator displacement, fluorescence. inhibition, % at 7.9 µM. 290,000 compounds, 0.17% hits. AID 1845; in the data active = inhibition above about 37%;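 note: 0% = vehicle and 100% = reference compound; higher means more ethidium bromide displaced from hairpin DNA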
GRK2 aptamer HTS: human GRK2 inhibition via aptamer displacement; P25098; bead flow cytometry, FAM-aptamer displacement from GRK2; inhibition of aptamer binding, % at 10 µM; 330,000 compounds, 0.59% hits; AID 488847;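 active = inhibition of aptamer binding above 40%, roughly 3 SD of noise, on plates passing a quality check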;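 note: median bead fluorescence of bound FAM aptamer so fluorescent compounds give negative values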
DAGLB inh: diacylglycerol lipase beta (human) inhibition | Q8NCG7 | HEK293T DAGLB membrane lysate, EnzChek fluorogenic substrate | inhibition, % at 5.17 µM | 340,000 compounds, 0.059% hits | AID 504411; in the data active = inhibition above about 34%;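 note: 0% = enzyme with vehicle and 100% = wells lacking enzyme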
* marks the source's active call; other numbers are inactive results; / = not tested or not shown; ! = not active in a repeat. Rows were chosen to be rich in hits. Some 2.2% of all compounds tested hit in one or more screens of this group.

SMILES | GPR7 antag | HCV core dimer | NS3 helicase inh | FID counter | GRK2 aptamer HTS | DAGLB inh
CCOC(=O)C1=CN(CC2CCCCC2)CCC1=O | / | / | / | / | / | -1
CCCCn1c(O)c(/C=C/C=C/C=Nc2ccccc2)sc1=S | -16 | 63* | 22 | -15 | 1 | 7
Cc1ccc(C2=NN=C(NC(=O)CSc3nnc4c5ccccc5n(C)c4n3)SC2)cc1 | -4 | 15 | 53* | -21 | 3 | -40
Cc1ccc2c(c1)-n1c(nc3cc(Cl)ccc3c1=O)C(Cc1ccccc1)NC2=O (stereo unspecified) | / | / | / | / | 0 | /
COc1ccc(C(=O)Cn2nc(CNc3ccc(Br)cc3)[n+]3c2CCCCC3)cc1 | 4 | -7 | -41 | 22 | 0 | 2
CCN(CC)c1ccc(/C=N/NC(=O)c2cccc(S(=O)(=O)Nc3ccccc3OC)c2)c(O)c1 | -19 | 20 | 17 | -19 | 70* | 8
Cn1c(Oc2ccccc2NCc2cc(Br)ccc2O)cc(=O)n(C)c1=O | 10 | 6 | 1 | -17 | 0 | 4
N/C(=N\NS(=O)(=O)c1ccccc1)c1ccccn1 | / | -19 | / | / | 0 | -3
O=C(COc1ccccc1Cl)Nc1ccc(N2CCCC2)cc1 | 12 | 29 | -22 | -9 | 54* | -9
Cc1ccc2oc(-c3cccc(NC(=S)NC(=O)/C=C/c4ccco4)c3)nc2c1 | 3 | 57* | 11 | -14 | 1 | 1
CC(C)Nc1ccc(Nc2ccnc3cc4ccccc4cc23)cc1 | 6 | -21 | -6 | 73* | 0 | 14
CC(OC(=O)c1cccc(S(=O)(=O)N2CCCC2)c1)C(=O)NC1CCCCC1C (stereo unspecified) | / | 4 | / | / | 0 | 2
CCCc1cc(C(=O)N2CCC(n3nccc3NC(=O)c3ccc(OC)cc3)CC2)no1 | -7 | -2 | 0 | -35 | 2 | 2
COc1ccc(C(=O)NCc2ccc(-n3cccc3)cc2)cc1OC | 1 | 0 | 15 | -19 | 3 | -1
CN(C)CCOC(C1CCCCC1)C1CCCCC1 | 34* | -10 | -12 | 12 | 0 | 0
COc1ccc(OC(=O)N(C)C[C@@H]2OCc3cn(nn3)CCCC(=O)N([C@@H](C)CO)C[C@H]2C)cc1 | / | / | / | / | / | 0
CN1CCN(Cc2c(O)ccc3occ(C(=O)c4ccccc4)c23)CC1 | -2 | -8 | -13 | 19 | 0 | 0
COc1ccc(C(c2nnnn2C2CCCC2)N2CCc3ccccc3C2)cc1OC (stereo unspecified) | 22* | / | -20 | -18 | / | 4
N#C/C(=C/c1cn(-c2ccccc2)nc1-c1cccc(S(=O)(=O)N2CCCC2)c1)C(=O)NCc1ccco1 | -6 | 71* | 16 | -26 | 0 | 3
NS(=O)(=O)c1ccc(CCNC(=O)COc2ccc3c4c(c(=O)oc3c2)CCC4)cc1 | -7 | -8 | 6 | 88* | 2 | 0
COc1ccc(/C=C/C(=O)OCC(=O)c2c(C)[nH]c3ccccc23)cc1OC | 5 | 7 | -28 | -26 | 0 | 0
O=C(Nc1ccccc1C(=O)N1CCCCC1)c1ccc(Cl)cc1Cl | -2 | -13 | 17 | -20 | 0 | -1
O=Cc1ccc(N2Cc3ccccc3C2)cc1 | -11 | 39 | -6 | -2 | 14 | 0
CCN(CC)C(=O)CN1C(=O)/C(=C/c2ccccc2)SC1=S | 1 | -1 | 5 | -5 | 0 | 0
Cc1cccc(C(=O)Nc2ccc(C(=O)/C=C/c3cccnc3)cc2)c1 | 15 | 0 | -11 | -4 | 2 | 5
COCCn1c(C)cc(C(=O)COC(=O)c2ccc(NC(=O)CC#N)cc2)c1C | 8 | 68* | 6 | -41 | 1 | 0
CSc1nc(NCCOCCO)c2sc3nc(-c4ccco4)c4c(c3c2n1)CCC4 | -3 | 87* | 30 | -28 | 2 | 3
O=C(COc1ccccc1)Nc1ccc(S(=O)(=O)N2CCCC2)cc1 | 17* | 9 | 10 | -15 | 0 | -3
CC[C@]12c3[nH]c4ccc(OC)cc4c3CCN1C(=O)C(CC(=O)NCC13CC4CC(CC(C4)C1)C3)C[C@@H]2C(=O)N1CCN(C(=O)c2ccco2)CC1 (stereo partly specified) | / | / | / | / | 43* | 2
Cc1cc(=O)n2[nH]c(-c3ccc(C(C)(C)C)cc3)cc2n1 | 25*! | -2 | -2 | -17 | 1 | 3
